This is an account of results in ChEMBL document CHEMBL1140775, “Low-density lipoprotein (LDL)-antioxidant lignans from Myristica fragrans seeds” (Bioorg Med Chem Lett, 2008).

What is called inhibition is how much of the control response was suppressed. The IC50 is the point on the concentration scale where inhibition reaches its midpoint. A low value points to higher potency.

Assay type in all cases: functional
Assay [1] is described as follows: Antioxidant activity assessed as inhibition of LDL-oxidation at 20 uM by TBARS assay. The method in brief: (§1)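 Copper-mediated oxidation of human plasma LDL (120 µg/mL); oxidation quantified by TBARS formation. Mean of two independent experiments, each in duplicate.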
The nature of assay [2]: Antioxidant activity against LDL-oxidation by TBARS assay. In outline: as §1
Assay [3] can be described thus: Antioxidant activity against LDL-oxidation assessed as conjugated diene formation lag time at 3.0 uM. The method in brief: (§2)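 Human plasma LDL (120 µg protein/mL) oxidized with 5 µM CuSO4, with or without compound; conjugated diene formation read as absorbance at 234 nm every 10 min for 4 h. Lag time taken as elapsed time before onset of rapid conjugated hydroperoxide formation.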

The test system of assay [4] is THP-1. Briefly: Antioxidant activity against LDL-oxidation in human THP1 cells assessed as malondialdehyde level per mg of LDL protein at 5 uM. In outline:
(§3)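 PMA-differentiated THP-1 macrophages incubated 24 h at 37 °C in serum-free RPMI 1640 with LDL (100 µg/mL) and 2 µM Cu2+, with or without compound. TBARS measured directly in harvested medium, expressed as MDA nmol/mg LDL protein; mean ± SD, n = 3.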

Assay [5] in a line: Antioxidant activity assessed as inhibition of copper-mediated LDL-oxidation at 20 uM by relative electrophoretic mobility method. The method in brief:
(§4)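 LDL (120 µg/mL in PBS) incubated 12 h at 37 °C with 5 µM CuSO4 with or without compound. About 2.0 µg LDL protein run on 0.7% agarose gel, Coomassie-stained, densitometrically scanned; migration distance measured, protection expressed relative to native and fully oxidized LDL.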

For assay [6], the system named is THP-1. The assay can be described thus: Antioxidant activity against LDL-oxidation in human THP1 cells assessed as malondialdehyde level per mg of LDL protein at 1 uM. The method in brief: as §3
Assay [7] can be described thus: Antioxidant activity assessed as inhibition of apoB100 fragmentation at 10 uM by SDS-PAGE method. In outline: (§5)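 Human LDL in PBS incubated 4 h at 37 °C with 5 µM CuSO4 with or without compound. About 2.0 µg LDL protein run on 7.5% SDS-PAGE, Coomassie-stained, densitometrically scanned; apoB-100 band area given as absorbance units per mm.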
Assay [8] in a line: Antioxidant activity assessed as inhibition of copper-mediated LDL-oxidation at 10 uM by relative electrophoretic mobility method. The method in brief:
as §4

The nature of assay [9]: Antioxidant activity assessed as inhibition of apoB100 fragmentation at 20 uM by SDS-PAGE method. In outline: as §5
Assay [10] in a line: Antioxidant activity against LDL-oxidation assessed as conjugated diene formation lag time at 1.0 uM. The method in brief:
as §2

Molecules are shown by their SMILES. Calls of active or inactive are those of the source. The rule behind the calls is not given here.

Turning to `COc1cc(C[C@H](C)[C@H](C)Cc2ccc(O)c(O)c2)ccc1O`, the inhibition in assay [1] was 91%. This molecule displayed an IC50 in assay [2] of 3.6 µM.
In the same order, the values of `COc1cc([C@@H](O)[C@H](C)[C@H](C)Cc2ccc3c(c2)OCO3)ccc1O` are 45.7% and 6.3 µM.
In the same order, the values of `COc1cc([C@H]2c3cc4c(cc3C[C@@H](C)[C@@H]2C)OCO4)ccc1O` are 40.9% and 7.3 µM.
In the same order, the values of `COc1cc(C[C@H](C)[C@H](C)Cc2ccc3c(c2)OCO3)ccc1O` [AUSTROBAILIGNAN 6] are 64.5% and 7.5 µM.
In the case of `C[C@H](Cc1ccc2c(c1)OCO2)[C@H](C)Cc1ccc2c(c1)OCO2`, the inhibition in assay [1] amounted to 0%. Further, the outcome in assay [2] was inactive.
In the case of `CC(C)(Sc1cc(C(C)(C)C)c(O)c(C(C)(C)C)c1)Sc1cc(C(C)(C)C)c(O)c(C(C)(C)C)c1` [PROBUCOL], the Activity in [3] was 67 min. Moreover, in assay [1], the inhibition was 92%. The same molecule returned an IC50 in assay [2] of 3.1 µM.
Regarding `COc1cc(C[C@@H](C)[C@@H](C)Cc2ccc(O)c(OC)c2)ccc1O` [MESODIHYDROGUAIARETIC ACID], the Activity in [4] came out at 35.2 nmol; in assay [6], 306.3 nmol; in [10], 140 min. The inhibition in [5] was determined as 82%; in assay [1], 93%; in assay [7], 54%; in [8], 72%; in assay [9], 93%. The molecule also registered an IC50 in [2] of 2.6 µM.
As to `COc1cc(C(OC)C(C)C(C)Cc2ccc3c(c2)OCO3)ccc1O` (centres undefined), in assay [1], the inhibition is 28.9%. The midpoint of inhibition in assay [2], the IC50, lay at 7.9 µM.
